A short description of series [1]: Inhibition of FAM-pYLPQTV binding to unphosphorylated STAT3 beta (unknown origin) expressed in Escherichia coli BL21 Rosetta cells after 5 mins by fluorescence polarization assay. Also noted: species or system Homo sapiens. The method in brief:
(§1)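 Unphosphorylated STAT3βtc was expressed in E. coli with IPTG induction overnight at 21 °C, then purified by ion exchange. In PBS pH 7.4, 350 nM protein was mixed with 10 nM FAM-pYLPQTV (final). Base polarization was read, inhibitor was added, the plate was shaken 5 min and read again. % inhibition = (X−Y)/X×100, each term corrected for free probe.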
(In general: Polarisation of emitted light reports the rotation of a fluorescent probe.)

The species named for series [2] is Homo sapiens. The series is described as follows: Inhibition of unphosphorylated STAT3 beta dimerization (unknown origin) expressed in Escherichia coli BL21 Rosetta cells at 100 uM after 5 mins by fluorescence polarization assay relative to pYLKTKF. The gist of the method:
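Same STAT3βtc/FAM-pYLPQTV polarization displacement setup: 350 nM protein, 10 nM probe, PBS pH 7.4, 5 min after addition. Ligand tested at 100 μM. Its % inhibition (B) was expressed as B/A×100, where A is the % inhibition from 100 μM […], taken as 100%.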

Series [3] is filed under the species Homo sapiens. Kind of series: Inhibition of unphosphorylated STAT3 beta dimerization (unknown origin) expressed in Escherichia coli BL21 Rosetta cells at 100 uM after 5 mins by fluorescence polarization assay relative to STA-21.
Series [4] in a line: Inhibition of unphosphorylated STAT3 beta dimerization (unknown origin) expressed in Escherichia coli BL21 Rosetta cells after 5 mins by fluorescence polarization assay. The arrangement: species or system Homo sapiens. The method in brief:
as §1

Series [5] deals with MDA-MB-231. Kind of series: Cytotoxicity against human MDA-MB-231 cells assessed as reduction in cell viability after 24 hrs by MTT assay. In kind it is functional, cell-based. To be noted: MDA-MB-231, 24 h. The gist of the method: (§2)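 Cells kept at 37 °C, 5% CO2. MDA-MB-231 were grown in DMEM with 10% FBS, 2 mM L-glutamine, NEAA and pen-strep, seeded at 2500 cells/well. A4 were grown in RPMI 1640 with 10% FBS and pen-strep, seeded at 5000 cells/well. WI-38 were grown in DMEM with 10% FBS, seeded at 5000 cells/well. Plates rested 24 h before compound was added in triplicate. MTT absorbance was read at 570 nm.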

Series [6] can be described thus: Cytotoxicity against human A4 cells assessed as reduction in cell viability after 24 hrs by MTT assay. In kind it is functional, cell-based. The method in brief: as §2
The subject of series [7] is WI-38. The series is described as follows: Cytotoxicity against human WI38 cells assessed as reduction in cell viability at 100 uM after 24 hrs by MTT assay. It is filed as cell-based. To be noted: wi-38, 24 h. The gist of the method: as §2
(In general: Tetrazolium assays rely on reduction of a dye to a coloured formazan, in cell work by metabolically active cells.)

SMILES strings stand for the structures. Bounds are passed on as bounds.

In general, IC50 refers to the concentration at which inhibition is half-maximal. Usually inhibition stands for the relative decrease from the control value, in per cent.

Take `COC(=O)C1=C[C@H](O)C[C@H]2[C@@]1(C)C=C[C@](O)(C(=O)O)[C@@]2(C)CC(OC(C)=O)c1ccoc1` (stereo not given in full): the concentration for half-maximal inhibition (IC50) in series [1] was 42 µM; in series [4], 42 µM; in series [5] it was 10 µM; in series [6] it was over 10 µM. The inhibition amounted to 60% in series [2] and 119% in series [3]. For the same compound, the Activity result in series [7] was “Non-Toxic”.

Turning to `C[C@H]1C[C@H]2OC(=O)[C@@]34O[C@@H]3CC[C@@H]([C@]1(C)CCC1=CCOC1=O)[C@@]24C`, the IC50 in series [5] turned out to be 5.4 µM.

As to `C[C@@]1(CC(O)c2ccoc2)C(C(=O)O)=CC[C@]2(C)[C@H]1[C@H]1C=C[C@@]2(O)C(=O)O1` (stereo not given in full), the IC50 in series [1] is 17 µM; in series [4], 17 µM; in series [5], 7.8 µM; in series [6], over 10 µM. The inhibition in series [2] was 72%; in series [3] it was 130%. Further, the Activity result in series [7] is reported as “Non-Toxic”.

The record behind these values is ChEMBL document CHEMBL4138288, “Crispenes F and G, cis-Clerodane Furanoditerpenoids from Tinospora crispa, Inhibit STAT3 Dimerization” (J Nat Prod, 2018).
